Bioassay records (PubChem)
In the library only some 2.2% were active in any assay of this set; here they are far more common.
SKN-1 block = suppressors of acrylamide-induced Pgst-4::GFP reporter in worms, primary screen, SKN-1 inhibitor project, whole organism, uHTS, GFP/RFP fluorescence ratio, strain VP596. C. elegans VP596 Pgst-4::GFP/RFP ratio, 24 h. inhibition, % at 21.8 µM. hit rate 0.49% among 360,000. AID 624304, 2012;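 active = interference check ratio from 0.5 to 1.5 plus GFP to RFP signal ratio inhibition reaching or exceeding a fixed threshold, cut at about 30% in these data, passing the limit was not always enough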
Neddylation inh = inhibitors of cullin neddylation, primary screen, biochemical, TR-FRET, uHTS, NAE and Ubc12; calls only at 25 µM; NEDD8-conjugating enzyme Ubc12 (Homo sapiens) + NEDD8-activating enzyme E1 regulatory …; AID 651699, 2012; hit rate 0.58% among 360,000; in the data active = inhibition above about 36%
Tn6 DDE FP = inhibitors of Tn6 peptide binding to fibrin DD(E), primary screen, biochemical, fluorescence polarization, human fibrin, Tn6 probe; Fibrinogen beta chain (Homo sapiens), P02675; Fibrin DD(E) TRITC-Tn6 fluorescence polarization displacement; inhibition, % at 8.3 µM; hit rate 0.21% among 370,000; AID 720509, 2013;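 active = inhibition above a per-campaign cutoff: mean of compounds within control limits plus 3 SD, cut at about 15% in these data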
Target sequence (P02675 whole entry, looked up): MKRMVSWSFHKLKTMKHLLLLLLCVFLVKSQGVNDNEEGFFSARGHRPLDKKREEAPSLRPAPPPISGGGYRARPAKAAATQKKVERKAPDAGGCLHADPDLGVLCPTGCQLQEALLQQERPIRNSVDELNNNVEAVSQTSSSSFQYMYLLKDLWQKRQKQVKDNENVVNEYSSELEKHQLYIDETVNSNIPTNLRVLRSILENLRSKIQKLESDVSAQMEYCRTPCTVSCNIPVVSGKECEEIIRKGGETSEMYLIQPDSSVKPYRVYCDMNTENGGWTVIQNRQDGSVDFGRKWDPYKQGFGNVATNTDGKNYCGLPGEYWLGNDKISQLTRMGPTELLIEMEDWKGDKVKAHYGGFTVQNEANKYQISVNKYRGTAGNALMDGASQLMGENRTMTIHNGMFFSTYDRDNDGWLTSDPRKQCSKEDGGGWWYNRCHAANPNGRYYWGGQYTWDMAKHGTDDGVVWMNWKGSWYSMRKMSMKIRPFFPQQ
DDE Tn7 FP inh = inhibitors of Tn7 peptide binding to fibrin DD(E), primary screen, biochemical, fluorescence polarization, human fibrin, Tn7 probe; Fibrinogen beta chain (Homo sapiens), P02675; FP displacement of FITC-Tn7 peptide from fibrin DD(E); 0% = median of compound wells per plate; hit rate 0.13% among 370,000; AID 720508, 2013; inhibition, % at 8.3 µM;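 active = inhibition above the mean of compounds falling within the control limits plus 3 SD of them, cut at about 14% in these data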
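Assay system: human fibrin DD(E) protein / Input: 2 µM fibrin DD(E) / Benchmarks: high control of 10 µM Aha-Tn7 peptide / Measured by: fluorescence polarization of the labelled Tn7 tracer / Medium: Tris buffer with calcium and detergent, pH 7.8 / Timing: 10 min compound pre-incubation, 3 h probe incubation at room temperature / Repeats: one replicate per compound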
MT1-MMP act inh = blockers of MT1-MMP proenzyme processing, primary screen, HT1080 RFP-PRO-GFP cells, GFP/RFP fluorescence. GFP/RFP ratio change, % at 20 µM. GFP/RFP ratio fluorescence, overnight; percent of plate control window, DMSO zero. hit rate 0.061% among 360,000;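 active = GFP/RFP ratio change of at least 30% with cell ATP level not reduced by more than half and red fluorescence within 50% of control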
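Test system: HT1080 RFP-PRO-GFP cells; Benchmarks: DMSO and RFP-L50D-GFP cell wells; Timing: cells overnight before dosing, compound overnight, 37 °C, 5% CO2; Compound: one 20 µM compound dose with 1% DMSO; Read-out: GFP/RFP fluorescence ratio.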
KLK7 zymogen act = proKLK7 zymogen activators, primary screen, biochemical, fluorescence intensity; hit rate 0.9% among 370,000; activation, % at 7 µM; purified proKLK7, EDANS-DABCYL substrate fluorescence; 100% is mature enzyme control, 0% vehicle;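 active = activation above the mean of all tested compounds plus 3 SD, computed per campaign excluding outliers beyond control limits, cut at about 13% in these data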
Target sequence (P49862 whole entry, looked up): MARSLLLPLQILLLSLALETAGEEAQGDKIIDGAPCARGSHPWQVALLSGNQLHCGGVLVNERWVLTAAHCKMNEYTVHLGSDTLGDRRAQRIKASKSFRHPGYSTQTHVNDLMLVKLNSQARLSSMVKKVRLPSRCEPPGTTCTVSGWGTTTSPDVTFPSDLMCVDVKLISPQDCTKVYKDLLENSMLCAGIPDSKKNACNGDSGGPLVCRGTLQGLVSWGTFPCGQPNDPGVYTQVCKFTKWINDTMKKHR
Tn6 DDE ctr = counter-screen hit for Tn6 peptide-fibrin DD(E) binding disruption | TRITC-Tn6 fluorescence polarization displacement; 0% = median of compound wells, not DMSO | inhibition, % at 8.3 µM | hit rate 2% among 680 | shares compounds with Tn6 DDE FP;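 active = inhibition above the mean of test compounds lying between the control limits plus 3 SD of those, cut at about 14% in these data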
Tn6 DDE conf = inhibitors of Tn6 peptide binding to fibrin DD(E), confirmation, biochemical, fluorescence polarization, human fibrin, Tn6 probe | shares compounds with Tn6 DDE FP | FP displacement of TRITC-Tn6 peptide from DD(E); 0% = per-plate median of test wells | inhibition, % at 8.3 µM | hit rate 10% among 680 | AID 720631, 2013;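 active = inhibition above the mean of compounds lying within the control limits plus 3 SD, cut at about 16% in these data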
A number is an active result; ! = not active in a repeat.

`CN1C(=O)NC(c2ccccc2[N+](=O)[O-])C2=C1CCCC2=O` (stereo not drawn) gave SKN-1 block inactive, Neddylation inh inactive, Tn6 DDE FP 45, DDE Tn7 FP inh inactive, MT1-MMP act inh inactive, KLK7 zymogen act inactive, Tn6 DDE ctr inactive and Tn6 DDE conf 20.
`CCc1ccc(NC(=O)C(C)OC(=O)c2cc(=O)[nH]c3ccc(S(=O)(=O)Nc4ccc(F)cc4)cc23)cc1` (stereo not drawn) gave SKN-1 block inactive, Neddylation inh inactive, Tn6 DDE FP inactive, DDE Tn7 FP inh inactive, MT1-MMP act inh inactive and KLK7 zymogen act inactive.
Screening COc1cccc(NC(=O)Cn2cnc3sc(C)c(S(=O)(=O)N4CCCCC4)c3c2=O)c1 returned SKN-1 block inactive, Neddylation inh inactive, Tn6 DDE FP inactive, DDE Tn7 FP inh inactive, MT1-MMP act inh inactive and KLK7 zymogen act inactive.
`CCN1C(=S)SC(=O)C1=C1C=C(C)N(Cc2ccco2)C(C)=C1` gave SKN-1 block inactive, Neddylation inh inactive, Tn6 DDE FP inactive, DDE Tn7 FP inh inactive, MT1-MMP act inh inactive and KLK7 zymogen act inactive.
`O=C(Nc1ccc2c(c1)OCO2)c1c[nH]c(=O)n(-c2ccc(F)cc2)c1=O` gave SKN-1 block inactive, Neddylation inh inactive, Tn6 DDE FP 15, DDE Tn7 FP inh inactive, MT1-MMP act inh inactive, KLK7 zymogen act inactive, Tn6 DDE ctr inactive and Tn6 DDE conf inactive.
Screening COc1ccc2oc(C(=O)OCC(=O)Nc3ccc(NC(C)=O)cc3)c(C)c2c1 returned SKN-1 block inactive, Neddylation inh inactive, Tn6 DDE FP inactive, DDE Tn7 FP inh inactive, MT1-MMP act inh inactive and KLK7 zymogen act inactive.
Cc1cc(NCc2ccco2)nc(N2CCC(C(=O)NC3CCCCC3)CC2)n1 was read as SKN-1 block inactive, Neddylation inh inactive, Tn6 DDE FP inactive, DDE Tn7 FP inh inactive, MT1-MMP act inh inactive and KLK7 zymogen act inactive.
O=C(O)c1ccc(-n2nc(C(F)(F)F)c3c2CCCC3)cc1 was read as SKN-1 block inactive, Neddylation inh inactive, Tn6 DDE FP 21!, DDE Tn7 FP inh inactive, MT1-MMP act inh inactive, KLK7 zymogen act inactive, Tn6 DDE ctr inactive and Tn6 DDE conf inactive.
Screening COc1ccc(C(=O)Cc2cc3cccc(OC)c3oc2=O)cc1 returned SKN-1 block inactive, Neddylation inh inactive, Tn6 DDE FP inactive, DDE Tn7 FP inh inactive, MT1-MMP act inh inactive and KLK7 zymogen act inactive.
O=c1ccc2[n+]([O-])c3ccc(O)cc3oc-2c1 was read as SKN-1 block inactive, Neddylation inh inactive, Tn6 DDE FP active, DDE Tn7 FP inh inactive, MT1-MMP act inh inactive, KLK7 zymogen act inactive, Tn6 DDE ctr inactive and Tn6 DDE conf 93.
CCCCC[C@@H](O)c1cc2ccccc2c(=O)o1 was read as SKN-1 block inactive, Neddylation inh inactive, Tn6 DDE FP 16, DDE Tn7 FP inh inactive, MT1-MMP act inh inactive, KLK7 zymogen act inactive, Tn6 DDE ctr inactive and Tn6 DDE conf inactive.
`Cc1ccc(S(=O)(=O)NCCC(=O)OCc2ccc([N+](=O)[O-])cc2)cc1C` gave SKN-1 block inactive, Neddylation inh inactive, Tn6 DDE FP 17.6, DDE Tn7 FP inh inactive, MT1-MMP act inh inactive, KLK7 zymogen act inactive, Tn6 DDE ctr inactive and Tn6 DDE conf inactive.
For CCOc1ccc(OCCC(=O)Nc2ccccc2C(=O)NC2CC2)cc1 the results were SKN-1 block inactive, Neddylation inh inactive, Tn6 DDE FP inactive, DDE Tn7 FP inh inactive, MT1-MMP act inh inactive and KLK7 zymogen act inactive.
For COc1ccc(-n2c(=O)[nH]cc(C(=O)Nc3ccc4c(c3)OCCO4)c2=O)cc1OC the results were SKN-1 block inactive, Neddylation inh inactive, Tn6 DDE FP inactive, DDE Tn7 FP inh inactive, MT1-MMP act inh inactive and KLK7 zymogen act inactive.
Screening CC(C)N(Cc1nc(-c2ccc(Cl)cc2)no1)C(=O)c1cccs1 returned SKN-1 block inactive, Neddylation inh inactive, Tn6 DDE FP inactive, DDE Tn7 FP inh inactive, MT1-MMP act inh inactive and KLK7 zymogen act inactive.
`COc1ccc(NS(=O)(=O)c2cc([N+](=O)[O-])ccc2N/N=C\c2c(C)[nH]c3ccccc23)cc1` gave SKN-1 block inactive, Neddylation inh inactive, Tn6 DDE FP inactive, DDE Tn7 FP inh inactive, MT1-MMP act inh inactive and KLK7 zymogen act inactive.
Screening COC(=O)C1=C(C)N=c2s/c(=C/c3ccoc3)c(=O)n2C1c1ccccc1 (stereo not drawn) returned SKN-1 block inactive, Neddylation inh inactive and MT1-MMP act inh inactive.
For CCOC(=O)C1(C)C=C(Nc2ccc(O)cc2)C(=O)N1c1ccc(O)cc1 (stereo not drawn) the results were SKN-1 block inactive, Neddylation inh inactive, Tn6 DDE FP 24, DDE Tn7 FP inh inactive, MT1-MMP act inh inactive, KLK7 zymogen act inactive, Tn6 DDE ctr inactive and Tn6 DDE conf inactive.
Screening COC(=O)[C@]12C=CCN1[C@H](c1ccccc1)c1c(c3ccccc3n1S(=O)(=O)c1ccc(C)cc1)C2 returned Tn6 DDE FP 18.8, DDE Tn7 FP inh inactive, KLK7 zymogen act inactive, Tn6 DDE ctr inactive and Tn6 DDE conf inactive.
Cc1cc(C)c(S(=O)(=O)NCc2ccc3c(c2)cc(C)n3C)c(C)c1 was read as SKN-1 block inactive, Neddylation inh inactive, Tn6 DDE FP 59, DDE Tn7 FP inh inactive, MT1-MMP act inh inactive, KLK7 zymogen act inactive, Tn6 DDE ctr inactive and Tn6 DDE conf inactive.
Screening O=c1ccc2nc3ccccc3sc-2c1 returned SKN-1 block inactive, Neddylation inh inactive, Tn6 DDE FP 19.6, DDE Tn7 FP inh inactive, MT1-MMP act inh inactive, KLK7 zymogen act inactive, Tn6 DDE ctr inactive and Tn6 DDE conf inactive.
For COC(=O)c1ccc(C2/C(=C(/O)c3ccc(OC)cc3)C(=O)C(=O)N2c2cc(C)on2)cc1 (stereo not drawn) the results were SKN-1 block inactive, Neddylation inh inactive, Tn6 DDE FP inactive, DDE Tn7 FP inh inactive, MT1-MMP act inh inactive and KLK7 zymogen act inactive.
`C[C@@H]1CN(Cc2nc(-c3ccc(Cl)cc3)no2)C[C@H](C)O1` gave SKN-1 block inactive, Neddylation inh inactive, Tn6 DDE FP 17, DDE Tn7 FP inh inactive, MT1-MMP act inh inactive, KLK7 zymogen act inactive, Tn6 DDE ctr inactive and Tn6 DDE conf inactive.
